# This is a sample that favours compounds with a hit; in the whole collection about 1.2% have one here.
# CaV13 ICDI inh: Primary screen for inhibitors of IQ motif and Ca2+-dependent inactivation inhibitor domain binding in CACNA1D, Förster resonance energy transfer in living cells, …. HEK cells, CFP/YFP FRET ICDI-IQ, plate reader, 10 min; percent FRET-ratio fall versus neutral wells. actives 0.098% (n = 340,000). inhibition, % at 12.3 µM;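 active = mean replicate inhibition of at least 30% and at least 1% of replicates passing that level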;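 note: 0% = median of the neutral control wells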
# SR-BI HDL uptake: mouse SR-BI HDL lipid transfer inhibition; actives 0.96% (n = 320,000); Q61009; ldlA[mSR-BI] CHO cells, DiI-HDL uptake fluorescence, 3 h; AID 488896; inhibition, % at 12.5 µM;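 active = mean replicate inhibition of at least 70% and a set share of replicates each scoring 70 or more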;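 note: 0% = median of neutral control wells and 100% = median of positive control wells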
# Target sequence (Q61009 whole entry, looked up): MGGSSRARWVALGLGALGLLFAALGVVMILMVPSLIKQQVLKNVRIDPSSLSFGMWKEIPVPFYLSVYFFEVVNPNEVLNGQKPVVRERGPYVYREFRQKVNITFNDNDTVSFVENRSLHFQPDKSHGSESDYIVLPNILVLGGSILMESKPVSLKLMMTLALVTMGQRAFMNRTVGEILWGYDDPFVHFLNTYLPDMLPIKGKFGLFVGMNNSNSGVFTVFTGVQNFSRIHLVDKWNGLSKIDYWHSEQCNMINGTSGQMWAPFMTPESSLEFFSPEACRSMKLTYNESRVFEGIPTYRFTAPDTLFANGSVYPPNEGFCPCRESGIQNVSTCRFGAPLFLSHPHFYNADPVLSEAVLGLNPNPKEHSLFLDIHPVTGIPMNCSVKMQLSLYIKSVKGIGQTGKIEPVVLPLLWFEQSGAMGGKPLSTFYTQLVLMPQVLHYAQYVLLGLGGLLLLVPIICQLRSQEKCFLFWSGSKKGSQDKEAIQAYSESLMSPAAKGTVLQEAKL
# FN deposit inh: fibronectin deposition inhibition; AH1F fibroblasts, Alexa488-fibronectin deposition fluorescence, overnight; inhibition, % at 12.6 µM; actives 0.086% (n = 350,000); AID 743247;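 active = mean inhibition across replicates of 30% or more, regardless of how many single replicates reach that level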;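 note: positive control wells lacked labelled fibronectin entirely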
#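 Assay system: AH1F fibroblast monolayer, labelled fibronectin deposition. Amount: 10000 cells per well. Also added: labelled fibronectin 24 nM. Compound: single-point pinned compound. Incubation: cell attachment 1 h, compound and FN exposure overnight. Detection: fluorescence after three HBSS washes, excitation 485 nm, emission 525 nm. Read-out: inhibition of fibronectin deposition signal.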
# Efflux pump mplx: blocks antifungal efflux pumps in multiplex yeast assay; S. cerevisiae Candida pump triplex, Nile Red efflux; inhibition, % at 10 µM; actives 0.44% (n = 330,000); AID 485275;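 active = plate passing quality check with inhibition over a set limit, or well fluorescence over plate mean plus 4 SD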;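 note: Nile Red retained in pooled yeast measured as flow cytometry median fluorescence; 0% = buffer negative control and 100% = Enniatin B positive control; higher means more Nile Red kept so more efflux inhibition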
# SR-BI DiI-HDL act: enhances SR-BI lipid uptake from DiI-HDL. CHO ldlA[mSR-BI] cells, DiI-HDL uptake fluorescence, 3 h; 100 = double the neutral-control signal. activation, % at 12.5 µM. actives 0.096% (n = 320,000);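 active = mean replicate activation of at least 60% and every replicate at or above 60%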;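 note: 0% = median plate neutral-control signal and 100% = twice that signal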
#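 material = CHO ldlA[mSR-BI] cells | medium = Ham's F12 with 0.5% BSA, HEPES 25 mM, pH 7.4 | reagent = fluorescent DiI-HDL, 10 µg/mL final | compound dosing = single-point compound dose | incubation = 3 h, 37 °C | measured by = bottom-read fluorescence, 550/595 nm | measure = HDL uptake via cellular fluorescence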
# Yeast cmpd fluor: counter-screen for efflux pump inhibitors: compound fluorescence | S. cerevisiae AD/pABC3, flow cytometry | actives 4% (n = 1,700) | fluorescence ratio to DMSO, % at 10 µM | shares compounds with Efflux pump mplx | AID 588517;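 active = fluorescence ratio to DMSO above its plate's cutoff, the plate mean ratio plus 5 SD, cut at about 210% in these data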;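 note: unstained yeast with no Nile Red so the signal is compound autofluorescence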
# CaMdr1 efflux inh: blocks the Candida albicans Mdr1 efflux pump in yeast; shares compounds with Efflux pump mplx; S. cerevisiae AD/CaMDR1, Nile Red efflux, flow cytometry; inhibition, % at 10 µM; actives 1% (n = 1,700); AID 588518; in the data active = inhibition above about 26%;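 note: 0% = DMSO vehicle and 100% = reference inhibitor; higher means more Nile Red retained so more efflux inhibition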
# CaCdr2 efflux inh: inhibitors of Candida albicans Cdr2 efflux pump. shares compounds with Efflux pump mplx. S. cerevisiae AD/CaCDR2, Nile Red retention, flow cytometry. Nile Red retention ratio vs DMSO, % at 10 µM. actives 4% (n = 1,700). AID 588520; in the data active = Nile Red retention ratio vs DMSO above about 190%;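 note: higher ratio means more blocking of Cdr2 efflux of the dye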
# Cdr1 pump inh: inhibitors of Candida albicans Cdr1 efflux pump; shares compounds with Efflux pump mplx; S. cerevisiae AD/CaCDR1, Nile Red efflux, flow cytometry; inhibition, % at 10 µM; actives 1% (n = 1,700); AID 588522;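 active = inhibition above the screen-wide mean plus twice its standard deviation, cut at about 32% in these data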
# Starred values were filed as active, the others as inactive; nt = no result given; ! = a repeat was not active.
SMILES,CaV13 ICDI inh,SR-BI HDL uptake,FN deposit inh,Efflux pump mplx,SR-BI DiI-HDL act,Yeast cmpd fluor,CaMdr1 efflux inh,CaCdr2 efflux inh,Cdr1 pump inh
C[C@H]1CCCCO[C@@H](CN(C)Cc2ccccc2)[C@@H](C)CN([C@@H](C)CO)C(=O)c2cc(NC(=O)Nc3ccccc3)ccc2O1,nt,nt,6.6,nt,nt,nt,nt,nt,nt
CC(C)Cn1c(SCC(=O)c2ccc(Cl)s2)nnc1-c1ccco1,-5.7,43.4,nt,1.1*,-43.4,100.3,-0.2,107.2,0.0
CCNC(=O)C[C@H]1CC[C@@H]2[C@@H](COc3ccc(NC(=O)Nc4cccc(F)c4)cc3C(=O)N2C)O1,nt,nt,-24.7,nt,nt,nt,nt,nt,nt
COc1ccccc1NC(=O)c1ccc(S(=O)(=O)N2CCCC2)cc1,-7.3,38.2,1.1,-0.2,-38.2,nt,nt,nt,nt
COc1ccccc1C(=O)Nc1ccc2c(c1)C(=O)N(C)C[C@@H](OC)[C@@H](C)CN[C@@H](C)CO2,nt,nt,8.3,nt,nt,nt,nt,nt,nt
CCC(=O)Nc1ccc(/C(C)=N/NC(=O)c2c(Br)c(C)nn2C)cc1,-4.7,15.1,-1.0,1.4,-15.1,nt,nt,nt,nt
O=c1cc(COc2ccc(Cl)c(Cl)c2)nc2sccn12,-5.1,nt,4.4,0.9*,nt,123.6,0.0,114.4,0.0
O=C(Nc1ccccc1N1CCOCC1)C1CCN(S(=O)(=O)c2ccccc2F)CC1,-6.5,-214.3,nt,0.1,214.3*,nt,nt,nt,nt
COc1ccc(N(CC(=O)Nc2cccc([N+](=O)[O-])c2C)S(C)(=O)=O)cc1OC,-2.6,-9.8,-3.3,8.9*,9.8,97.6,-0.4,102.9,-0.1
N#C/C(=C\c1ccc(O)c(O)c1)C(=O)Nc1cccc2ncccc12,3.0,10.2,1.1,0.9,-10.2,107.2,-0.1,113.8,0.0
Cc1ccc(NC(=O)c2ccc(F)cc2)cc1S(=O)(=O)N1CCCCCC1,-2.5,46.4,2.4,0.2,-46.4,nt,nt,nt,nt
C[C@H]1CN(C)C(=O)c2ccccc2O[C@@H]1CN(C)S(C)(=O)=O,nt,nt,-1.1,nt,nt,nt,nt,nt,nt
CC(C)NC(=O)NCC[C@H]1CC[C@@H](NC(=O)Nc2ccccc2)[C@@H](CO)O1,nt,nt,6.3,nt,nt,nt,nt,nt,nt
CO[C@@H]1CN(C)C(=O)c2ccc(NS(=O)(=O)c3ccc(C)cc3)cc2OC[C@@H](C)N(C(=O)NC(C)C)C[C@H]1C,nt,nt,-11.7,nt,nt,nt,nt,nt,nt
Cn1ccc(NC(=O)c2ccc(Cl)cc2)n1,-17.2,-1.8,2.8,150.6*,1.8,105.6,-0.1,100.1,-0.1
O=c1c2cc(N3CCOCC3)ccc2[nH]c(=S)n1CCCN1CCCCC1,-4.5,-30.4,2.1,0.6*,30.5,96.6,-0.3,94.0,-0.1
O=C(CCn1c(=O)c2ccccc2n(Cc2cccc([N+](=O)[O-])c2)c1=O)N1CCc2ccccc2C1,-3.3,-22.1,-2.2,12.6*,22.1,109.0,0.0,116.6,0.0
CC(C)Cn1c(N)c(C(=O)CSc2nnc(-c3ccco3)n2C)c(=O)n(C)c1=O,-5.0,4.9,4.7,-0.1,-4.9,nt,nt,nt,nt
C[C@@H]1CCCCO[C@@H](CN(C)S(=O)(=O)c2ccccc2)[C@@H](C)CN([C@@H](C)CO)C(=O)c2cc(NC(=O)Nc3ccc(C(F)(F)F)cc3)ccc2O1,nt,nt,3.7,nt,nt,nt,nt,nt,nt
CCS(=O)(=O)Nc1ccc2c(c1)C(=O)N(C)[C@@H]1CC[C@H](CC(=O)N[C@@H]3CCN(Cc4ccccc4)C3)O[C@@H]1CO2,nt,nt,-2.5,nt,nt,nt,nt,nt,nt
Cc1ccc(CNC(=O)CCCn2nc(C)c3c(C)n(-c4ccccc4)nc3c2=O)cc1,-2.8,9.5,0.8,0.0,-9.5,111.1,0.0,108.1,0.1
O=C1NCCOCn2nncc2CC[C@@H]1Cc1ccccc1,nt,nt,0.5,nt,nt,nt,nt,nt,nt
CC(C)NC(=O)N(C)C[C@H]1Oc2ccc(NS(C)(=O)=O)cc2CC(=O)N(C)C[C@H]1C,nt,nt,4.7,nt,nt,nt,nt,nt,nt
Cc1ccc(-c2csc(=S)n2CC(=O)OCC(=O)NC(C)C(C)C)cc1 (configuration not stated),-5.4,42.4,-15.1,0.7*,-42.4,90.7,-0.2,100.7,-0.1
C[C@H]1CCCCO[C@@H](CN(C)Cc2ccc3c(c2)OCO3)[C@@H](C)CN([C@@H](C)CO)C(=O)c2cc(NS(=O)(=O)c3ccccc3)ccc2O1,nt,nt,2.2,nt,nt,nt,nt,nt,nt
SMILES,CaV13 ICDI inh,SR-BI HDL uptake,FN deposit inh,Efflux pump mplx,SR-BI DiI-HDL act,Yeast cmpd fluor,CaMdr1 efflux inh,CaCdr2 efflux inh,Cdr1 pump inh
COc1ccc(S(=O)(=O)Nc2ccc3c(c2)C(=O)N([C@H](C)CO)C[C@@H](C)[C@H](CN(C)C(=O)Nc2ccccc2)OCCCC[C@H](C)O3)cc1,nt,nt,-6.1,nt,nt,nt,nt,nt,nt
CCOC(=O)Cc1csc(N/N=C/c2cccc([N+](=O)[O-])c2)n1,-6.3,23.3,-3.6,0.0,-23.3,nt,nt,nt,nt
O=C(C[n+]1cccc(NC(=O)c2ccccc2)c1)c1cccc([N+](=O)[O-])c1,6.2,-20.5,-3.1,-0.3,20.5,nt,nt,nt,nt
CC1CCN(C(=O)COc2cccc3c2CCN(Cc2ccccc2)C3=O)CC1,91.4*,18.7,nt,0.0,-18.7,nt,nt,nt,nt
CCCN1C[C@@H](C)[C@H](OC)CN(C)C(=O)c2cc(NC(=O)c3cnccn3)ccc2OC[C@H]1C,nt,nt,-6.0,nt,nt,nt,nt,nt,nt
C[C@@H]1CN(C)C(=O)Cc2cc(N(C)C)ccc2O[C@@H]1CN(C)C(=O)OC(C)(C)C,nt,nt,-0.4,nt,nt,nt,nt,nt,nt
O=C(Cn1nc(-c2ccc(F)cc2)ccc1=O)Nc1ccc(C(=O)NC2CC2)cc1,-5.6,-2.8,nt,0.4*,2.8,81.2,-0.1,89.0,-0.2
O=C(Cc1cc(=O)[nH][nH]1)N/N=C/c1cccc(Cl)c1Cl,-1.9,-6.2,9.9,18.9*!,6.2,91.9,-0.2,95.4,0.0
Cc1ccccc1OCCC(=O)OCC(=O)c1c(N)n(CC(C)C)c(=O)n(C)c1=O,nt,38.0,nt,6.2*,-38.0,98.9,0.0,96.0,0.0
CC(C)CCNC(=O)c1onc(CSc2ccccn2)c1C(=O)NCCC(C)C,-4.9,0.1,-2.6,0.6*,-0.1,103.6,0.0,101.7,-0.2

# Screening results: PubChem BioAssay, several laboratories
